Measured values pooled from the literature.
Each line is one published result; the experiments were not run side by side. Values after ≈ are worked out from the molar mass of the structure shown.

O=c1cc(OCc2cc(-c3ccccc3)no2)c2ccccc2o1 — IC50 (Z-138; cell growth or viability, MTS; 72 h): > 100 µM
C[C@H]1[C@H](NC(=O)/C(=N\OC(C)(C)C(=O)O)c2csc(N)n2)C(=O)N1S(=O)(=O)O — MIC (Acinetobacter baumannii; microbial growth, broth dilution; ATCCBAA1605): > 64 µg/mL
O=C1Nc2ccccc2C1=Nc1ccccc1Br — IC50 (B16; cell growth or viability, MTT; 48 h): > 100 µM
C[C@@H](O)[C@H]1C(=O)N2C(C(=O)O)=C(SCCN=CN)C[C@H]12 — MIC (Acinetobacter baumannii; microbial growth, broth dilution; ATCCBAA1605): > 64 µg/mL
Cc1cccc(N=C2C(=O)N(Cc3ccccc3)c3ccccc32)c1 — IC50 (B16; cell growth or viability, MTT; 48 h): 1.07 µM
CN(C)[C@@H]1C(O)=C(C(N)=O)C(=O)[C@@]2(O)C(O)=C3C(=O)c4c(O)cccc4[C@@](C)(O)[C@H]3C[C@@H]12 — MIC (Acinetobacter baumannii; microbial growth, broth dilution; ATCC19606): 4 µg/mL (≈ 9 µM)
O=C1C(=Nc2ccccc2I)c2ccccc2N1Cc1ccc([N+](=O)[O-])cc1 — IC50 (B16; cell growth or viability, MTT; 48 h): 0.27 µM
O=c1oc2c(O)c(O)cc3c(=O)oc4c(O)c(O)cc1c4c23 — inhibition zone (Streptococcus gordonii; microbial growth, disc diffusion; 500 µg/disc): 16 mm
CN(C)CCNC(=O)c1ccc(-c2nc3ccc4[nH]ncc4c3c3c2CCCC3)c(F)c1 — GI50 (G-361; cell growth or viability; 72 h): 3.27 µM
CCc1ccc(N=C2C(=O)N(Cc3ccccc3)c3ccccc32)cc1 — IC50 (B16; cell growth or viability, MTT; 48 h): 0.5 µM
Oc1cc(O)c2c(c1)O[C@H](c1cc(O)c(O)c(O)c1)[C@@H](O)C2 — MBC (Streptococcus gordonii; microbial killing, broth dilution): 100 µg/mL (≈ 327 µM)
CCCCCCC#Cc1cncc(-c2nnc(SCc3cc([N+](=O)[O-])cc([N+](=O)[O-])c3)n2CCCN)c1 — MIC (Acinetobacter baumannii; microbial growth, broth dilution; ATCC17978): 32 µg/mL (≈ 61.1 µM)
O=C(O[C@@H]1O[C@@H]2COC(=O)c3cc(O)c(O)c(O)c3-c3c(cc(O)c(O)c3O)C(=O)O[C@H]([C@H]1O)[C@@H]2O)c1cc(O)c(O)c(O)c1 — inhibition zone (Streptococcus gordonii; microbial growth, disc diffusion; 500 µg/disc): 14 mm
CO/N=C(\C(=O)N[C@@H]1C(=O)N2C(C(=O)O)=CCS[C@H]12)c1csc(N)n1 — MIC (Acinetobacter baumannii; microbial growth, broth dilution; ATCC19606): 16 µg/mL (≈ 41.7 µM)
O=C1OC[C@H]2OC(O)[C@H](O)[C@@H](O)[C@@H]2OC(=O)c2cc(O)c(O)c(O)c2-c2c(O)c(O)c3oc(=O)c4c(c(O)c(O)c5oc(=O)c2c3c54)-c2c1cc(O)c(O)c2O (mixture of isomers) — inhibition zone (Streptococcus gordonii; microbial growth, disc diffusion; 500 µg/disc): 14 mm
CC(C)(C)c1cc(NC(=O)Nc2ccc(-c3cn4c(n3)sc3cc(OCCN5CCOCC5)ccc34)cc2)no1 — GI50 (G-361; cell growth or viability; 72 h): > 10 µM
C[C@@H]1O[C@@H](OC[C@H]2O[C@@H](Oc3c(-c4ccc(O)c(O)c4)oc4cc(O)cc(O)c4c3=O)[C@H](O)[C@@H](O)[C@@H]2O)[C@H](O)[C@H](O)[C@H]1O — inhibition zone (Streptococcus gordonii; microbial growth, disc diffusion; 500 µg/disc): 13 mm
CC(C)c1cccc(C(C)C)c1N=C1C(=O)N(Cc2ccccc2)c2ccccc21 — IC50 (B16; cell growth or viability, MTT; 48 h): 6.77 µM
